Results published in ChEMBL document CHEMBL3861990, “Elaboration of a proprietary thymidylate kinase inhibitor motif towards anti-tuberculosis agents” (Bioorg Med Chem, 2016).

Experiment: Inhibition of recombinant Mycobacterium tuberculosis TMPK expressed in Escherichia coli using dTMP as substrate in presence of ATP/pyruvate kinase/lactate dehydrogenase/nucleoside diphosphate kinase by coupled spectrophotometric assay
How it was run: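 Coupled assay read at 334 nm. Medium: 50 mM Tris-HCl pH 7.4, 50 mM KCl, 2 mM MgCl2, 0.2 mM NADH, 1 mM phosphoenolpyruvate, and 2 units each of LDH, pyruvate kinase and NDP kinase. ATP fixed at 0.5 mM and dTMP at 0.05 mM. Analogues varied from 0.01 to 1 mM. Result reported as Ki.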

Row | SMILES | Ki [µM]
1 | Cc1cn(C/C=C\CN2c3cccc4cccc(c34)S2(=O)=O)c(=O)[nH]c1=O | 0.27

Experiment: Inhibition of recombinant Mycobacterium tuberculosis TMPK using dTMP as substrate measured after 1 min in presence of ATP/pyruvate kinase/lactate dehydrogenase/nucleoside diphosphate kinase by coupled spectrophotometric assay
How it was run: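 Medium: 50 mM Tris-HCl pH 7.4, 50 mM KCl, 2 mM MgCl2, 0.2 mM NADH, 1 mM phosphoenolpyruvate, and 2 units each of LDH, pyruvate kinase and NDP kinase. ATP fixed at 0.5 mM and dTMP at 0.05 mM. Analogues varied from 0.01 to 1 mM. Result reported as Ki.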

Row | SMILES | Ki [µM]
2 | Cc1cn([C@H]2CCN(Cc3cccc(Oc4ccccc4)c3)C2)c(=O)[nH]c1=O | 7.8
3 | Cc1cn(CC2CCCN(Cc3cccc(Oc4ccccc4)c3)C2)c(=O)[nH]c1=O (racemic) | 186
4 | Nc1nc(=O)n([C@H]2C[C@H](O)[C@@H](CO)O2)cc1Br | 5
5 | Cc1cn(CC2CCN(Cc3cccc(Oc4ccccc4)c3)C2)c(=O)[nH]c1=O (racemic) | 111
6 | Cc1cn([C@H]2CCCN(Cc3ccc(Oc4ccccc4)cc3)C2)c(=O)[nH]c1=O | 21.5
7 | Cc1cn([C@@H]2CCN(Cc3cccc(Oc4ccccc4)c3)C2)c(=O)[nH]c1=O | 8.2
8 | Cc1cn([C@@H]2CCCN(Cc3ccc(Oc4ccccc4)cc3)C2)c(=O)[nH]c1=O | 138
9 | Cc1cn(C2CCCN(C(=O)c3cccc(Oc4ccccc4)c3)C2)c(=O)[nH]c1=O (racemic) | 2.1
10 | Cc1cn(CC2CCN(Cc3ccc(Oc4ccccc4)cc3)C2)c(=O)[nH]c1=O (racemic) | 267
11 | Cc1cn(C2CCCN(C(=O)c3ccc(Oc4ccccc4)cc3)C2)c(=O)[nH]c1=O (racemic) | 14.4
12 | Cc1cn(C2CCCN(Cc3ccc(Oc4ccccc4)cc3)C2)c(=O)[nH]c1=O (racemic) | 22.3
